Data from ChEMBL document CHEMBL3232756, “Synthesis and biological evaluation of N-dehydrodipeptidyl-N,N'-dicyclohexylurea analogs” (Eur J Med Chem, 2014).
≈ marks a conversion by molar mass, not a printed value.

What was measured:
[1] = tested on: Candida albicans; assay: Antimicrobial activity against Candida albicans MTCC 227 at 500 ug/ml after 24 hrs by cup plate method; type: functional; conditions: MTCC 227, 24 h, read-out: DIZ
[2] = tested on: Aspergillus niger; assay: Antimicrobial activity against Aspergillus niger MTCC 292 at 500 ug/ml after 24 hrs by cup plate method; type: functional; conditions: MTCC 292, 24 h, read-out: DIZ
[3] = tested on: Radical scavenging activity; assay: Antioxidant activity assessed as DPPH radical scavenging activity after 20 to 30 mins; type: functional
Outline: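 Test solution (2 ml at 25, 50, 75, 100, 125) mixed with 2 ml ethanolic DPPH, held in the dark at ambient temperature 20–30 min, then A517 read against an ethanol blank. Tocopherol used as standard. % scavenging = (Acontrol−Atest)/Acontrol×100, run in triplicate. IC50 read graphically from the % scavenging versus concentration plot.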

[4] = tested on: Brain; assay: Antioxidant activity against lipid peroxidation in Wister rat brain homogenates assessed as thiobarbituric acid reactive substance formation after 30 mins by spectrophotometer analysis; type: functional, tissue-based; conditions: 0.5 h
Outline: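 Whole brain minus cerebellum from overnight-fasted rats of either sex, 200–220 g. Homogenized 10% w/v in 0.15 M KCl and spun at 800 rpm for 10 min. Reaction incubated 37 °C for 30 min, then TBA:TCA (1:1) and BHT added, heated 80 °C for 20 min, cooled, centrifuged, A532 read.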

[5] = tested on: Aspergillus niger; assay: Antimicrobial activity against Aspergillus niger MTCC 292 at 0.02 ml of 1 mg/ml after 24 hrs by cup plate method; type: functional; conditions: MTCC 292, 24 h, read-out: DIZ
Outline: (§1)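 Cup-plate diffusion on Mueller-Hinton/nutrient agar swab-streaked with suspension, 6 mm cups bored. Each compound at 1 mg/ml in DMSO, 0.02 ml per cup; DMSO as solvent control. Amoxicillin for bacteria and fluconazole for fungi at 200 and 500 respectively as references. Incubation 37 °C for 24 h. Inhibition zone diameter in mm, triplicate, mean ± SD.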

[6] = Antioxidant activity assessed as trolox equivalents of cupric reducing antioxidant capacity after 30 mins; type: functional
Outline: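 Mix of 1 ml CuCl2 (10 mM), 1 ml ethanolic neocuproine (7.5 mM), 1 ml ammonium acetate buffer (pH 7.0, 1 M), 1 ml compound or standard solution and 0.1 ml water, total 4.1 ml. A450 read after 30 min against reagent blank. TEAC = ε test/ε Trolox.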

[7] = tested on: Pseudomonas aeruginosa; assay: Antimicrobial activity against Pseudomonas aeruginosa MTCC 1688 at 0.02 ml of 1 mg/ml after 24 hrs by cup plate method; type: functional; conditions: MTCC 1688, 24 h, read-out: DIZ; outline: as §1
[8] = tested on: Staphylococcus aureus; assay: Antimicrobial activity against Staphylococcus aureus MTCC 96 at 0.02 ml of 1 mg/ml after 24 hrs by cup plate method; type: functional; conditions: MTCC 96, 24 h, read-out: DIZ; outline: as §1
[9] = Antioxidant activity assessed as hydroxyl radical scavenging activity after 15 mins; type: functional
Outline: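 Deoxyribose degradation mix: 2-deoxy-2-ribose 2.8 mM, KH2PO4–KOH 20 mM pH 7.4, FeCl3, EDTA, H2O2 1.0 mM, ascorbic acid, plus compound in methanol. Incubated 1 h at 37 °C. A 0.5 ml aliquot taken with 1 ml 2.8% TCA and 1 ml 1% TBA, heated 90 °C for 15 min, cooled, A532 read. % inhibition against blank.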

[10] = tested on: Escherichia coli; assay: Antimicrobial activity against Escherichia coli ESS 2231 at 0.02 ml of 1 mg/ml after 24 hrs by cup plate method; type: functional; conditions: ESS 2231, 24 h, read-out: DIZ; outline: as §1
[11] = tested on: Candida albicans; assay: Antimicrobial activity against Candida albicans MTCC 227 at 0.02 ml of 1 mg/ml after 24 hrs by cup plate method; type: functional; conditions: MTCC 227, 24 h, read-out: DIZ; outline: as §1
[12] = tested on: Bacillus subtilis; assay: Antimicrobial activity against Bacillus subtilis MTCC 441 at 0.02 ml of 1 mg/ml after 24 hrs by cup plate method; type: functional; conditions: MTCC 441, 24 h, read-out: DIZ; outline: as §1
[13] = tested on: Mus musculus; assay: Acute toxicity in Swiss albino mouse assessed as mortality up to 1500 mg/kg, po; type: organism-based; parameters: dose 1500 mg/kg, route oral; conditions: in vivo
Outline: (§2)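 Swiss albino mice (6–8 weeks, 25–30 g) were dosed orally at 500, 1000 or 1500 mg/kg, following OECD guidelines. Body weight, food and water intake, behavioural patterns and mortality were recorded and compared with a control group.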

[14] = tested on: Mus musculus; assay: Analgesic activity in Swiss albino mouse assessed as inhibition of acetic acid-induced writhing response at 100 mg/kg, po administered 1 hr before acetic acid challenge after 5 mins; type: functional
[15] = tested on: Rattus norvegicus; assay: Antiinflammatory activity in Wister rat assessed as inhibition of carrageenan-induced paw edema at 100 mg/kg, po administered 1 hr before carrageenan challenge measured after 3 hrs by plethysmograph analysis; type: functional
Outline: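 Rats of either sex, 150–220 g, food withheld 4 h. Compound or diclofenac sodium 100 mg/kg p.o., or 0.5% sodium CMC at 10 ml/kg as vehicle control, given 1 h before 0.05 ml of 1% carrageenan subplantar into the right hind paw. Paw volume read by water-displacement plethysmograph at 0, 30, 60, 120 and 180 min. % edema inhibition = 100(1−Vt/Vc); n=5, control n=6; ANOVA/Dunnett.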

[16] = tested on: Mus musculus; assay: Acute toxicity in Swiss albino mouse assessed as gross behavioral changes up to 1500 mg/kg, po; type: organism-based; parameters: dose 1500 mg/kg, route oral; conditions: in vivo; outline: as §2
[17] = Cytotoxicity against brine shrimps larvae assessed as mortality after 24 hrs; type: organism-based; conditions: artemia, in vivo; read-out: ED50
Outline: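 Shrimp eggs were hatched in filtered artificial sea water (38 g sea salt/L) in a divided tank. Larvae were exposed in vials at several concentrations under a lamp, and survivors were counted 24 h later. ED50 and 95% confidence intervals were derived from % larvae surviving by Finney probit analysis.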

[18] = tested on: Bacillus subtilis; assay: Antimicrobial activity against Bacillus subtilis MTCC 441 at 200 ug/ml after 24 hrs by cup plate method; type: functional; conditions: MTCC 441, 24 h, read-out: DIZ
[19] = tested on: Staphylococcus aureus; assay: Antimicrobial activity against Staphylococcus aureus MTCC 96 at 200 ug/ml after 24 hrs by cup plate method; type: functional; conditions: MTCC 96, 24 h, read-out: DIZ
[20] = tested on: Escherichia coli; assay: Antimicrobial activity against Escherichia coli ESS 2231 at 200 ug/ml after 24 hrs by cup plate method; type: functional; conditions: ESS 2231, 24 h, read-out: DIZ
[21] = tested on: Pseudomonas aeruginosa; assay: Antimicrobial activity against Pseudomonas aeruginosa MTCC 1688 at 200 ug/ml after 24 hrs by cup plate method; type: functional; conditions: MTCC 1688, 24 h, read-out: DIZ

Row | SMILES | IC50 [3] | IC50 [4] | zone of inhibition at 1000 µg/mL [5] | TEAC (Trolox equivalents) [6] | zone of inhibition at 1000 µg/mL [7] | zone of inhibition at 1000 µg/mL [8] | IC50 [9] | zone of inhibition at 1000 µg/mL [10] | zone of inhibition at 1000 µg/mL [11] | zone of inhibition at 1000 µg/mL [12] | Activity [13] | inhibition in vivo at 100 mg/kg [14] | inhibition in vivo at 100 mg/kg [15] | Activity [16] | LC50 at 24 h [17] | further results
1 | OC(Cn1cncn1)(Cn1cncn1)c1ccc(F)cc1F [FLUCONAZOLE] | – | – | – | – | – | – | – | – | – | – | – | – | – | – | – | zone of inhibition at 500 µg/mL [1]: 23.2 mm; zone of inhibition at 500 µg/mL [2]: 24 mm
2 | CC(C)c1ccc(/C=C(/NC(=O)c2ccccc2)C(=O)NC(CS)C(=O)N(C(=O)NC2CCCCC2)C2CCCCC2)cc1 (stereo unspecified) | 74.7 µM | 92.8 µM | 14.4 mm | 2.36 | 15.4 mm | 12.9 mm | 82.2 µM | 11.8 mm | 12.2 mm | 15.2 mm | Non-toxic | 58.5% | 28.2% | Non-toxic | 16.7 µg/mL (≈ 27 µM) | –
3 | O=C(NC(CS)C(=O)N(C(=O)NC1CCCCC1)C1CCCCC1)/C(=C\c1ccc(Cl)cc1)NC(=O)c1ccccc1 (stereo unspecified) | 57.1 µM | 60.7 µM | 21.2 mm | 2.65 | 17.4 mm | 16.5 mm | 66.3 µM | 18.3 mm | 13.5 mm | 18.4 mm | Non-toxic | 40.8% | 22.8% | Non-toxic | 10 µg/mL (≈ 16.4 µM) | –
4 | O=C(NC(CS)C(=O)N(C(=O)NC1CCCCC1)C1CCCCC1)/C(=C\c1ccccc1)NC(=O)c1ccccc1 (stereo unspecified) | 44.4 µM | 59.5 µM | 18.3 mm | 3.84 | 20.6 mm | 24.4 mm | 64.4 µM | 25.8 mm | 17.4 mm | 23.2 mm | Non-toxic | 56.8% | 43.4% | Non-toxic | 3.53 µg/mL (≈ 6.12 µM) | –
5 | CC1(C)S[C@@H]2[C@H](NC(=O)[C@H](N)c3ccc(O)cc3)C(=O)N2[C@H]1C(=O)O [AMOXICILLIN] | – | – | – | – | – | – | – | – | – | – | – | – | – | – | – | zone of inhibition at 200 µg/mL [18]: 21.2 mm; zone of inhibition at 200 µg/mL [19]: 22 mm; zone of inhibition at 200 µg/mL [20]: 22.6 mm; zone of inhibition at 200 µg/mL [21]: 21.4 mm
6 | O=C(NC(CS)C(=O)N(C(=O)NC1CCCCC1)C1CCCCC1)/C(=C\c1ccc(O)cc1)NC(=O)c1ccccc1 (stereo unspecified) | 47.2 µM | 54.4 µM | 24.5 mm | 3.91 | 20.7 mm | 24.8 mm | 54 µM | 23.5 mm | 26.6 mm | 24.4 mm | Non-toxic | 43.2% | 41.3% | Non-toxic | 4.38 µg/mL (≈ 7.39 µM) | –
